From ChEMBL document CHEMBL1157912, “Impact of nature and length of linker incorporated in agonists on toll-like receptor 9-mediated immune responses” (J Med Chem, 2010)
The source made the active and inactive calls. No cut-off for these calls is given here.

Experiments:
[1] = target: T1, Toll-like receptor 9 (Mus musculus) (UniProt Q9EQU3); assay: Activation of mouse TLR9 expressed in HEK293 cells assessed as induction of NF-kappaB activity at 1 to 10 ug/ml after 18 hrs by SEAP assay; format: cell-based
T1 sequence (whole entry): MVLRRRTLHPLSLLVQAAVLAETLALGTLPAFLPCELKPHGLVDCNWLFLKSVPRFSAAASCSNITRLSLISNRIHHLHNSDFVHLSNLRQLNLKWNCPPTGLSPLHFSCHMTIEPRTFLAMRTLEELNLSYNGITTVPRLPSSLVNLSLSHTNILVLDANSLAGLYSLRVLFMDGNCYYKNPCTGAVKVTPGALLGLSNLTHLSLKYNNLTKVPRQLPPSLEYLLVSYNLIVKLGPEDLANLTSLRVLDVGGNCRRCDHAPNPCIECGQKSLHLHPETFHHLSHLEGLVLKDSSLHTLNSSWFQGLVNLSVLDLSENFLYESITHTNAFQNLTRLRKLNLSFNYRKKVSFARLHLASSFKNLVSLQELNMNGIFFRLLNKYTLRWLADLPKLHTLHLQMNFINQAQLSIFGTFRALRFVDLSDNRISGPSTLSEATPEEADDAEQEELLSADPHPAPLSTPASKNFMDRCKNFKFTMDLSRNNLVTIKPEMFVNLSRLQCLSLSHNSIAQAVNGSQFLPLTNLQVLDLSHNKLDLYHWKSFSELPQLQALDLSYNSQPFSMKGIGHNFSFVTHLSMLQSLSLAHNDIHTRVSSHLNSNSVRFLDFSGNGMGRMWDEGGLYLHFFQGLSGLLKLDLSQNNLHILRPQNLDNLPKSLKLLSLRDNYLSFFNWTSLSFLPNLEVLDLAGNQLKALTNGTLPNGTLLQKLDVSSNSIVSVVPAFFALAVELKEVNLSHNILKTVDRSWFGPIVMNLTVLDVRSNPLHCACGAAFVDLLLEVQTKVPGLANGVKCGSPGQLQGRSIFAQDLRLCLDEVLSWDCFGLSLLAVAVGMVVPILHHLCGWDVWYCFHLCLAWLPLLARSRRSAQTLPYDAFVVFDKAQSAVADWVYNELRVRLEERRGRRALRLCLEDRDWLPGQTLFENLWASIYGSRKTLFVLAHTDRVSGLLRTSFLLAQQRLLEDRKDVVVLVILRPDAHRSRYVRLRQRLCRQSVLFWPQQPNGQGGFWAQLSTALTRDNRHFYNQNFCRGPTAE
Procedure, shortened: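 HEK293 cells stably expressing mouse TLR9 were grown in DMEM with 10% heat-inactivated FBS. At 80% confluence they were transiently transfected with a SEAP reporter plasmid (100 ng/well, lipofectamine) for 6 h. Medium was then replaced and agonists were added for 18 h. Supernatant SEAP was read with QuantiBlue substrate at 620-645 nm. Results are expressed as fold NF-κB activity over PBS control.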

[2] = target: T2, Toll-like receptor 9 (Homo sapiens) (UniProt Q9NR96); assay: Induction of TLR9-mediated immune stimulation in human PBMC assessed as IP10 production at 2 ug/ml after 24 hrs by luminex multiplex assay (RVb = 0.00 ng/ml)
T2 sequence (whole entry): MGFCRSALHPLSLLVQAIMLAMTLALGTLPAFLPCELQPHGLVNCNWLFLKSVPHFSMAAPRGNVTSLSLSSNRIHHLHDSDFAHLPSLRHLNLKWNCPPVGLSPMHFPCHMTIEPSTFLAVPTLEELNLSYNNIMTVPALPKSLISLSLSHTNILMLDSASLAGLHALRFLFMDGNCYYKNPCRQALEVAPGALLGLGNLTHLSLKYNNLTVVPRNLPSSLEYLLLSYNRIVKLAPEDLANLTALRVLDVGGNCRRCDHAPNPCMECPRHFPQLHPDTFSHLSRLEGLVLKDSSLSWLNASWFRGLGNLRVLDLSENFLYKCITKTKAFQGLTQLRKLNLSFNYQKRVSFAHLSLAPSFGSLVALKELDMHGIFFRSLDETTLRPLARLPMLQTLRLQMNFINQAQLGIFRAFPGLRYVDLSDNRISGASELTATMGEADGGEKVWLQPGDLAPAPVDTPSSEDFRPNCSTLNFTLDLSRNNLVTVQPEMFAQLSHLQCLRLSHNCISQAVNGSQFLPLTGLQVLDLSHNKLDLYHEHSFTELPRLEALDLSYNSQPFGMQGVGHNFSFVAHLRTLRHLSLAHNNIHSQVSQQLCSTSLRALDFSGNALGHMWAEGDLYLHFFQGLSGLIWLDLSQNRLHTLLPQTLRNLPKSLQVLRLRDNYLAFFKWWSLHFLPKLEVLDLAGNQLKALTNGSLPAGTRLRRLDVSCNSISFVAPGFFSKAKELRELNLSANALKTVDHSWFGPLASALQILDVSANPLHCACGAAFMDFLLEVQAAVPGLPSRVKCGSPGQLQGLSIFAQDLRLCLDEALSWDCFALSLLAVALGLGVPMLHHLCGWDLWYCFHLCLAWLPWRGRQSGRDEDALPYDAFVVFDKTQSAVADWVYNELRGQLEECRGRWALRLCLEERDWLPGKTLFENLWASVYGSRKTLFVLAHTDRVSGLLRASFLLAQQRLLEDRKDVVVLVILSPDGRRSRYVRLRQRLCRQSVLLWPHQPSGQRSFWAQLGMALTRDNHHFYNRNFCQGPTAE

[3] = target: T2, Toll-like receptor 9 (Homo sapiens); assay: Induction of TLR9-mediated human B cell proliferation assessed as [3H]thymidine uptake at 2 to 10 ug/ml after 56 hrs by scintillation counting; format: cell-based
Procedure, shortened: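 B cells were purified from human PBMCs (healthy volunteers), about 1 × 10⁵ cells, and stimulated with various agonist concentrations for 56 h. Cells were then pulsed with 0.75 μCi [³H]-thymidine and harvested 16 h later. Incorporation was counted by scintillation and reported as cpm.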

Activity [1]: Active | Activity [2]: 0.01 ng/mL | Activity [3]: Active
SMILES: Cc1cn([C@H]2C[C@H](OCC(O)COP(=O)(S)O[C@H]3C[C@H](n4cc(C)c(=O)[nH]c4=O)O[C@@H]3COP(=O)(S)O[C@H]3[C@@H](O)[C@H](n4ccc(N)nc4=O)O[C@@H]3COP(=O)(S)O[C@H]3[C@@H](O)[C@H](n4cnc5c(N)ncnc54)O[C@@H]3COP(=O)(S)O[C@H]3[C@@H](O)[C@H](n4cnc5c(N)ncnc54)O[C@@H]3COP(=O)(S)O[C@H]3[C@@H](O)[C@H](n4ccc(N)nc4=O)O[C@@H]3COP(=O)(S)O[C@H]3[C@@H](O)[C@H](n4ccc(N)nc4=O)O[C@@H]3COP(=O)(S)O[C@H]3[C@@H](O)[C@H](n4cnc5c(N)ncnc54)O[C@@H]3COP(=O)(S)O[C@H]3[C@@H](O)[C@H](n4ccc(N)nc4=O)O[C@@H]3COP(=O)(S)O[C@H]3[C@@H](O)[C@H](n4cnc5c(N)ncnc54)O[C@@H]3COP(=O)(S)O[C@H]3[C@@H](O)[C@H](n4ccc(N)nc4=O)O[C@@H]3COP(=O)(S)O[C@H]3[C@@H](O)[C@H](n4cnc5c(N)ncnc54)O[C@@H]3CO)[C@@H](COP(=O)(S)O[C@H]3[C@@H](O)[C@H](n4ccc(N)nc4=O)O[C@@H]3COP(=O)(S)O[C@H]3[C@@H](O)[C@H](n4cnc5c(N)ncnc54)O[C@@H]3COP(=O)(S)O[C@H]3[C@@H](O)[C@H](n4cnc5c(N)ncnc54)O[C@@H]3COP(=O)(S)O[C@H]3[C@@H](O)[C@H](n4ccc(N)nc4=O)O[C@@H]3COP(=O)(S)O[C@H]3[C@@H](O)[C@H](n4ccc(N)nc4=O)O[C@@H]3COP(=O)(S)O[C@H]3[C@@H](O)[C@H](n4cnc5c(N)ncnc54)O[C@@H]3COP(=O)(S)O[C@H]3[C@@H](O)[C@H](n4ccc(N)nc4=O)O[C@@H]3COP(=O)(S)O[C@H]3[C@@H](O)[C@H](n4cnc5c(N)ncnc54)O[C@@H]3COP(=O)(S)O[C@H]3[C@@H](O)[C@H](n4ccc(N)nc4=O)O[C@@H]3COP(=O)(S)O[C@H]3[C@@H](O)[C@H](n4cnc5c(N)ncnc54)O[C@@H]3CO)O2)c(=O)[nH]c1=O (stereo partly drawn)
